# Calls of active or inactive are those of the source. No cut-off for these calls is given here.
# Tested on: NCI-H1650
# Assay: Cytotoxicity against human NCI-H1650 cells assessed as growth inhibition after 48 hrs by MTT assay
# Format: functional
# In short: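 H1650 cells were exposed to drug for 48 h at five concentrations bracketing 1–40 μM in 10 μM steps, with MTT read-out. GI50 is given only where the data form a sigmoidal dose response.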
SMILES,"GI50 (NCI-H1650, 48 h) [µM]",GI50
O=S(=O)(NCCCN1c2ccccc2Sc2ccc(Cl)cc21)c1cc(F)cc(F)c1,18,
O=S(=O)(NC1CCCC(=C2c3ccccc3CCc3ccccc32)C1)c1ccc(Cl)cc1 (stereo not drawn),17,
O=S(=O)(NCCCN1c2ccccc2CCc2ncccc21)c1ccc(Cl)cc1,30,
Cc1nn(C)c(C)c1S(=O)(=O)NCCCN1c2ccccc2CCc2ccccc21,> 40,
O=C(NCCCN1c2ccccc2CCc2ccc(Cl)cc21)Nc1ccc(OC(F)(F)F)cc1,> 40,
O=S(=O)(NCCCN1c2ccccc2CCc2ccc(Cl)cc21)c1ccc(Cl)cc1F,20.8,
N#Cc1ccc(S(=O)(=O)NCCC=C2c3ccccc3CCc3ccccc32)cc1,25,
O=S(=O)(CCCN1c2ccccc2CCc2ccc(Cl)cc21)c1ccc(OC(F)(F)F)cc1,,inactive

# Reference: ChEMBL document CHEMBL3611968, “Reengineered tricyclic anti-cancer agents” (Bioorg Med Chem, 2015)
